The entries come from a sample that favours hits as a whole.
T cruzi growth-1: inhibitors of T. cruzi proliferation. T. cruzi beta-gal in NIH3T3, GalScreen luminescence, 90 h. inhibition, % at 8.34 µM. hit rate 5.9% among 77,000. AID 624255;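 active = mean inhibition above about 93%, with at least 55% of replicates each passing it, limit read from the data, passing the limit was not always enough; inconclusive = only one of those two conditions holds; inactive = neither condition holds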
IDH1 mut inh: IDH1 R132H (human) inhibition. hit rate 0.18% among 70,000. inhibition, % at 10 µM. IDH1 R132H reductase, diaphorase/resazurin fluorescence, 60 min; in the data active = inhibition above about 34%; inconclusive = no clear call, values can overlap the other calls; inactive = below about 11%;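 note: 0% = DMSO and 100% = no enzyme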
GASC1 inh: inhibitors of human demethylase GASC-1 KDM4C | GST-KDM4C 2-372, H3K9me3 peptide, LANCE TR-FRET | AID 720574 | inhibition, % at 12.5 µM | Q9H3R0 | hit rate 0.15% among 96,000;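 active = mean replicate inhibition above about 25%, with at least 55% of replicates also reaching it, limit read from the data, passing the limit was not always enough; inconclusive = only one of those two conditions met; inactive = neither condition met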
Target sequence (Q9H3R0 2-372 limits assumed): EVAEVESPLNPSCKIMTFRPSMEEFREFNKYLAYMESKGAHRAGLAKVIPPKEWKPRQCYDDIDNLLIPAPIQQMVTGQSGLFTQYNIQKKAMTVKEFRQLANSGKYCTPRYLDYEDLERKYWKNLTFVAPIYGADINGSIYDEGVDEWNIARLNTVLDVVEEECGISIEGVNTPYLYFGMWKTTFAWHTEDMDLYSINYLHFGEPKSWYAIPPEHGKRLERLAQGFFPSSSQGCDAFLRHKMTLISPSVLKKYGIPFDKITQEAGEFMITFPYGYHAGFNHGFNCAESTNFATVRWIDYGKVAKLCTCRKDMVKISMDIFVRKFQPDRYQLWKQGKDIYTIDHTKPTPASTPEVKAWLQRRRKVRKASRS
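System – N-terminal GST-fused human GASC-1 (KDM4C) fragment, residues 2-372 · Input – enzyme final amount 10 nM · Technique – LANCE TR-FRET, Eu antibody, ULight-streptavidin, EDTA, ex 340 nm, em 618/671 nm · Medium – HEPES buffer, pH 7.5, plus ascorbate · Incubation – enzyme reaction 30 min, then detection 60 min, both room temperature · Reagent – H3K9me3 peptide with Fe(II)/2OG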
T cruzi growth-2: inhibitors of T. cruzi proliferation. AID 651739. hit rate 72% among 5,600. shares compounds with T cruzi growth-1. inhibition, % at 8.35 µM. T. cruzi beta-gal in NIH3T3, GalScreen luminescence, 90 h;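 active = mean replicate inhibition above about 95% and at least 55% of replicates individually reaching it, limit read from the data; inconclusive = only one of the two criteria is met; inactive = neither criterion is met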
T cruzi growth-3: Trypanosoma cruzi proliferation inhibition; AID 651740; inhibition, % at 2.09 µM; T. cruzi beta-gal in NIH3T3, GalScreen luminescence, 90 h; shares compounds with T cruzi growth-1; hit rate 21% among 5,600;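 active = mean inhibition above about 95%, with at least 55% of replicates also reaching it, limit read from the data; inconclusive = meets just one of the two conditions; inactive = meets neither condition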;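 note: plate controls were neutral control median for no effect and positive control median for full effect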
NIH3T3 tox: kills mouse NIH/3T3 fibroblasts | shares compounds with T cruzi growth-1 | NIH/3T3 viability, CellTiter-Glo ATP luminescence, 90 h | cytotoxicity (signal decrease), % at 8.35 µM | hit rate 14% among 5,600;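 active = mean signal decrease across replicates above about 35% based on untreated-well scatter, with enough replicates individually passing, limit read from the data; inconclusive = no rule stated though some were filed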;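 note: 0% = median of neutral control wells and 100% = median of positive control wells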
NIH3T3 tox 2: NIH/3T3 (mouse) viability loss | shares compounds with T cruzi growth-1 | NIH/3T3 viability, CellTiter-Glo ATP luminescence, 90 h | inhibition, % at 24.9 µM | hit rate 56% among 5,600 | AID 651744;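 active = mean loss of cell viability signal at or above a set limit, and enough replicates individually reaching it; inconclusive = meets only the mean limit or only the replicate share; inactive = meets neither condition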;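 note: 0% = median of neutral control wells and 100% = median of positive control wells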
Numbers without * were called inactive; ? = inconclusive; · = not tested or not shown.

SMILES	T cruzi growth-1	IDH1 mut inh	GASC1 inh	T cruzi growth-2	T cruzi growth-3	NIH3T3 tox	NIH3T3 tox 2
CC(C)C#Cc1ccc2c(c1)O[C@@H](CN(C)C(=O)C1CCC1)[C@@H](C)CN([C@H](C)CO)S2(=O)=O	80	·	-2	·	·	·	·
Cc1ccccc1S(=O)(=O)N1[C@@H](C#N)[C@H](c2ccc(-c3ccccc3)cc2)[C@@H]1CO	102*	·	-2	82	17	7	18
CN(CCCc1nc2ccccc2[nH]1)S(=O)(=O)c1ccc(Cl)cc1	·	0	·	·	·	·	·
CC(NC(=O)c1ccccc1NC(=O)c1ccccc1)C(=O)Nc1ccc2ccccc2c1 (centres undefined)	·	1	·	·	·	·	·
COc1ccc(OC)c(NC(=O)COc2ccc3c(-c4ccccc4)cc(=O)oc3c2)c1	·	0	·	·	·	·	·
O=C(Nc1cccc(F)c1)N1CCCCN2[C@@H](CO)[C@@H](c3ccc(C#Cc4cccnc4)cc3)[C@@H]2C1	100*	·	0	106*	100*	59*	103*
COc1ccc(S(=O)(=O)N2CCCCN3[C@H](CO)[C@H](c4ccc(C#CCC(C)C)cc4)[C@H]3C2)cc1	55	·	1	·	·	·	·
C[C@@H]1CN([C@H](C)CO)S(=O)(=O)c2ccc(C#Cc3cccc(F)c3)cc2O[C@@H]1CN(C)C	-81	-2	-1	·	·	·	·
C[C@H](CO)N1C[C@H](C)[C@@H](CN(C)Cc2ccc(Cl)c(Cl)c2)OCCCC[C@H](C)Oc2ccc(NC(=O)CCC(F)(F)F)cc2C1=O	80	0	·	·	·	·	·
COc1cccc(S(=O)(=O)NCc2ccc(C(=O)Nc3ccc4sc(C)nc4c3)cc2)c1	·	0	·	·	·	·	·
Cc1ccc(S(=O)(=O)N(C)C[C@@H]2OCCCC[C@@H](C)Oc3ccc(NS(=O)(=O)c4ccc(F)cc4)cc3C(=O)N([C@H](C)CO)C[C@@H]2C)cc1	30	·	-2	·	·	·	·
Cc1ccc(S(=O)(=O)N(C)CC(=O)Nc2ccc(Nc3ccccc3)cc2)cc1	·	-1	·	·	·	·	·
COc1ccc(NC(=O)CSc2nnc(N)n2-c2ccccc2)cc1	·	0	·	·	·	·	·
O=C(C[C@@H]1C[C@H]2c3cc(NC(=O)Cc4ccncc4)ccc3O[C@H]2[C@@H](CO)O1)NCc1cccnc1	7	0	3	·	·	·	·
C[C@@H]1CCCCO[C@H](CN(C)C(=O)Nc2ccc3c(c2)OCO3)[C@H](C)CN([C@@H](C)CO)C(=O)c2cc(NS(=O)(=O)c3ccc(Cl)cc3)ccc2O1	?	·	·	102*	36	-7	-16
CC(C)CC#Cc1ccc2c(c1)O[C@H](CN(C)Cc1ccc3c(c1)OCO3)[C@H](C)CN([C@@H](C)CO)S2(=O)=O	96*	-1	·	?	107*	-7	106*
C[C@H](CO)N1C[C@H](C)[C@H](CN(C)C(=O)c2ccc(F)cc2)Oc2cc(C3=CCCCC3)ccc2S1(=O)=O	111*	·	0	101*	61	31	62*
C[C@H](CO)N1C[C@H](C)[C@H](CN(C)S(=O)(=O)c2ccc(Cl)cc2)OCc2cnnn2CCCC1=O	?	-1	-1	-13	-14	-6	15
CCCC#Cc1ccc([C@H]2[C@@H](C#N)N(C(=O)C3CCOCC3)[C@H]2CO)cc1	92	·	0	·	·	·	·
Cc1nnc(SCC(=O)Nc2ccccc2C(F)(F)F)s1	·	0	·	·	·	·	·
Cc1cc(I)ccc1NC(=O)CN(c1cccc(C(F)(F)F)c1)S(C)(=O)=O	·	0	·	·	·	·	·
COc1ccc(-c2ccc([C@@H]3[C@@H](C#N)N(C(=O)C4CCOCC4)[C@H]3CO)cc2)cc1	57	·	-1	·	·	·	·
O=C(NCC(c1ccccc1)c1c[nH]c2ccccc12)Nc1ccc(Cl)cc1 (centres undefined)	·	0	·	·	·	·	·
C[C@H](CO)N1C[C@H](C)[C@@H](CN(C)S(=O)(=O)c2ccccc2)Oc2ncc(/C=C/c3ccccc3)cc2C1=O	125*	0	-2	108*	45	-14	20

Compound activity (PubChem BioAssay)
